Data published in ChEMBL document CHEMBL1146087, “1,4-Benzodiazepines as inhibitors of respiratory syncytial virus” (J Med Chem, 2006).

Experiments:
HEp-2 = assay: Cytotoxicity against Hep2 cell at 50 uM; type: functional, cell-based; conditions: Homo sapiens
Method in brief: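 Run alongside the whole-cell antiviral XTT assay, without virus, to measure compound toxicity to the cells. The read-out is XTT.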

[1] = test system: Respiratory syncytial virus; assay: Antiviral activity against RSV RSS in Hep2 cells by whole cell XTT assay; type: functional, organism-based; conditions: human respiratory syncytial virus, HEp-2
Method in brief: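 Primary whole-cell assay with XTT read-out of infected cells. Parallel cultures without virus were run to measure compound cytotoxicity. IC50 values were derived.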

[2] = Clearance in Sprague-Dawley rat at 2 mg/kg, iv; type: ADME, organism-based; parameters: dose 2 mg/kg, route intravenous; conditions: in vivo
[3] = Tmax in Sprague-Dawley rat at 2 mg/kg, iv; type: ADME, organism-based; parameters: dose 2 mg/kg, route intravenous; conditions: in vivo
[4] = Oral bioavailability in Sprague-Dawley rat at 2 mg/kg, po; type: ADME, organism-based; conditions: in vivo
[5] = Volume of distribution in Sprague-Dawley rat at 2 mg/kg, iv; type: ADME, organism-based; parameters: dose 2 mg/kg, route intravenous; conditions: in vivo, read-out: Vdss
[6] = Tmax in Sprague-Dawley rat at 2 mg/kg, po; type: ADME, organism-based; parameters: dose 2 mg/kg, route oral; conditions: in vivo
[7] = Cmax in Sprague-Dawley rat at 2 mg/kg, iv; type: ADME, organism-based; parameters: dose 2 mg/kg, route intravenous; conditions: in vivo
[8] = Cmax in Sprague-Dawley rat at 2 mg/kg, po; type: ADME, organism-based; parameters: dose 2 mg/kg, route oral; conditions: in vivo
[9] = Half life in Sprague-Dawley rat at 2 mg/kg, iv; type: ADME, organism-based; parameters: dose 2 mg/kg, route intravenous; conditions: in vivo
[10] = Cmax in Sprague-Dawley rat at 20 mg/kg, po; type: ADME, organism-based; parameters: dose 20 mg/kg, route oral; conditions: in vivo
[11] = Tmax in Sprague-Dawley rat at 20 mg/kg, po; type: ADME, organism-based; parameters: dose 20 mg/kg, route oral; conditions: in vivo
[12] = Apparent oral clearance in Sprague-Dawley rat at 20 mg/kg, po; type: ADME, organism-based; parameters: dose 20 mg/kg, route oral; conditions: in vivo
[13] = test system: Respiratory syncytial virus; assay: Antiviral activity against RSV Long in Hep2 cells by ELISA; type: functional, organism-based; conditions: human respiratory syncytial virus, HEp-2
[14] = test system: Respiratory syncytial virus; assay: Antiviral activity against RSV B in Hep2 cells by plaque assay; type: functional, organism-based; conditions: human respiratory syncytial virus, HEp-2
Rattus norvegicus [15] = assay: Volume of distribution in Sprague-Dawley rat at 20 mg/kg, po; type: ADME, organism-based; parameters: dose 20 mg/kg, route oral; conditions: in vivo
[16] = test system: Respiratory syncytial virus; assay: Antiviral activity against RSV RSS in Hep2 cells by ELISA; type: functional, organism-based; conditions: human respiratory syncytial virus, HEp-2
[17] = Half life in Sprague-Dawley rat at 20 mg/kg, po; type: ADME, organism-based; parameters: dose 20 mg/kg, route oral; conditions: in vivo
[18] = test system: Respiratory syncytial virus; assay: Antiviral activity against RSV RSS in Hep2 cells by plaque assay; type: functional, organism-based; conditions: human respiratory syncytial virus, HEp-2
[19] = test system: Respiratory syncytial virus; assay: Antiviral activity against RSV B in Hep2 cells by ELISA; type: functional, organism-based; conditions: human respiratory syncytial virus, HEp-2
[20] = test system: Respiratory syncytial virus; assay: Antiviral activity against RSV Long in Hep2 cells by plaque assay; type: functional, organism-based; conditions: human respiratory syncytial virus, HEp-2
[21] = test system: Respiratory syncytial virus; assay: Antiviral activity against RSV A2 in Hep2 cells by plaque assay; type: functional, organism-based; conditions: human respiratory syncytial virus, A2, HEp-2
Rattus norvegicus [22] = assay: Volume of distribution in Sprague-Dawley rat at 2 mg/kg, po; type: ADME, organism-based; parameters: dose 2 mg/kg, route oral; conditions: in vivo
[23] = Half life in Sprague-Dawley rat at 2 mg/kg, po; type: ADME, organism-based; parameters: dose 2 mg/kg, route oral; conditions: in vivo

Structure (SMILES) | Activity (HEp-2) | IC50 [1] [µM] | also measured
O=C(NC1N=C(c2ccccc2)c2ccccc2NC1=O)c1ccc(N2CCOCC2)cc1Cl (stereo unspecified) | Not toxic | 3.4 | 
O=C(NC1N=C(c2ccccc2)c2ccccc2NC1=O)c1cccc(OC(F)(F)F)c1 (stereo unspecified) | Not toxic | 14.6 | 
CCCOc1ccccc1C(=O)NC1N=C(c2ccccc2)c2ccccc2NC1=O (stereo unspecified) | Not toxic | 40.2 | 
CCN(CC)C1N=C(c2ccccc2)c2ccccc2NC1=O (stereo unspecified) | Not toxic | > 50 | 
COc1ccccc1C(=O)NC1N=C(c2ccccc2)c2ccccc2NC1=O (stereo unspecified) | Not toxic | 2.3 | clearance [2]: 71.2 mL/min/kg; Tmax [3]: 4.8 min; bioavailability [4]: 4%; Vd [5]: 2.4 L/kg; Tmax [6]: 0.8 h; Cmax [7]: 798 ng/mL; Cmax [8]: 19.3 ng/mL; half-life [9]: 0.4 h
COc1ccc(CNC2N=C(c3ccccc3)c3ccccc3NC2=O)cc1 (stereo unspecified) | Not toxic |  | 
COc1ccc(F)cc1C(=O)NC1N=C(c2ccccc2)c2ccccc2NC1=O (stereo unspecified) | Not toxic | 1.5 | Cmax [10]: 10.3 ng/mL; Tmax [11]: 3.33 h; CL/F [12]: 981 mL/min/kg
COc1ccc2c(c1)C(c1ccccc1)=NC(NC(=O)c1ccccc1OC)C(=O)N2 (stereo unspecified) | Not toxic | > 50 | 
CCOc1ccccc1C(=O)NC1N=C(c2ccccc2)c2ccccc2NC1=O (stereo unspecified) | Not toxic | 3.6 | 
COc1cc([N+](=O)[O-])ccc1C(=O)NC1N=C(c2ccccc2)c2ccccc2NC1=O (stereo unspecified) | Not toxic |  | IC50 [13]: 1.2 µM; Cmax [10]: 1670 ng/mL; IC50 [14]: < 0.3 µM; Tmax [11]: 3 h; Vdss (Rattus norvegicus [15]): 9.8 L/kg; IC50 [16]: 2.5 µM; half-life [17]: 5.8 h; IC50 [18]: 1.8 µM; IC50 [19]: 1.3 µM; CL/F [12]: 18.8 mL/min/kg; IC50 [20]: 0.9 µM
O=C(NC1N=C(c2ccccc2)c2ccccc2NC1=O)c1cccc([N+](=O)[O-])c1 (stereo unspecified) | Not toxic | 7.4 | 
COc1ccccc1C(=O)NC1N=C(c2cccc(C(F)(F)F)c2)c2ccccc2NC1=O (stereo unspecified) | Not toxic | 16.7 | 
COc1cc2c(cc1OC)C(c1ccccc1)=NC(NC(=O)c1ccccc1OC)C(=O)N2 (stereo unspecified) | Not toxic | > 50 | 
O=C(NC1N=C(c2ccccc2)c2ccccc2NC1=O)c1ccc([N+](=O)[O-])cc1 (stereo unspecified) | Not toxic | 6.7 | 
O=C(NC1N=C(c2cccc(C(F)(F)F)c2)c2ccccc2NC1=O)c1ccco1 (stereo unspecified) | Not toxic | 18.8 | 
O=C(NC1N=C(c2ccccc2)c2ccccc2NC1=O)c1cccc(C(F)(F)F)c1 (stereo unspecified) | Not toxic | 7.5 | 
COc1cc(Cl)ccc1C(=O)NC1N=C(c2ccccc2)c2ccccc2NC1=O (stereo unspecified) | Not toxic | 5.9 | Cmax [10]: 273 ng/mL; Tmax [11]: 1 h; Vdss (Rattus norvegicus [15]): 98.3 L/kg; half-life [17]: 2.7 h; CL/F [12]: 288 mL/min/kg
O=C(NC1N=C(c2ccccc2)c2ccccc2NC1=O)c1ccccc1CN1CCOCC1 (stereo unspecified) | Not toxic | 20.7 | 
Cc1cc(C(=O)NC2N=C(c3ccccc3)c3ccccc3NC2=O)oc1C (stereo unspecified) | Not toxic | 2.8 | 
O=C(NC1N=C(c2ccc(C(F)(F)F)cc2)c2ccccc2NC1=O)c1ccco1 (stereo unspecified) | Not toxic | > 50 | 

Structure (SMILES) | Activity (HEp-2) | IC50 [1] [µM] | also measured
COc1ccccc1C(=O)NC1N=C(c2ccc(C(F)(F)F)cc2)c2ccccc2NC1=O (stereo unspecified) | Not toxic | > 50 | 
COc1ccc(C2=NC(NC(=O)c3ccccc3OC)C(=O)Nc3ccccc32)cc1 (stereo unspecified) | Not toxic | > 50 | 
COc1cc([N+](=O)[O-])ccc1C(=O)NC1N=C(c2ccccc2)c2ccccc2N(C)C1=O (stereo unspecified) | Not toxic | > 50 | 
CC(C)C(=O)NC1N=C(c2ccccc2)c2ccccc2NC1=O (stereo unspecified) | Not toxic | 9.5 | 
COc1cc([N+](=O)[O-])ccc1C(=O)N(C)C1N=C(c2ccccc2)c2ccccc2NC1=O (stereo unspecified) | Not toxic | 25.1 | 
COc1ccc(C(=O)NC2N=C(c3ccccc3)c3ccccc3NC2=O)c(OC)c1 (stereo unspecified) | Not toxic | 2.1 | 
COc1ccc(C(=O)NC2N=C(C)c3ccccc3NC2=O)cc1 (stereo unspecified) | Not toxic | > 50 | 
COc1cccc(C2=NC(NC(=O)c3ccccc3OC)C(=O)Nc3ccccc32)c1 (stereo unspecified) | Not toxic | > 50 | 
COc1ccccc1C(=O)NC1N=C(c2ccccc2)c2ccc(C)cc2NC1=O (stereo unspecified) | Not toxic | 19.2 | 
COc1ccccc1C(=O)NC1N=C(c2ccccc2F)c2cc(Cl)ccc2NC1=O (stereo unspecified) | Not toxic | 26.2 | 
O=C1Nc2ccccc2C(c2ccccc2)=NC1NC(=O)N1CCOCC1 (stereo unspecified) | Not toxic | 9.7 | 
CNc1ccccc1C(=O)NC1N=C(c2ccccc2)c2ccccc2NC1=O (stereo unspecified) | Not toxic | 9.6 | 
O=C(NC1N=C(c2ccccc2)c2ccccc2NC1=O)c1ccco1 (stereo unspecified) | Not toxic | 3.2 | 
CN(C)c1ccccc1C(=O)NC1N=C(c2ccccc2)c2ccccc2NC1=O (stereo unspecified) | Not toxic | 4.8 | 
O=C(Nc1ccccc1F)NC1N=C(C2CCCCC2)c2ccccc2NC1=O (stereo unspecified) | Not toxic | > 50 | 
CCN(CC)C(=O)NC1N=C(c2ccccc2)c2ccccc2NC1=O (stereo unspecified) | Not toxic | 20.7 | 
O=C1Nc2ccccc2C(c2ccccc2)=NC1N1CCOCC1 (stereo unspecified) | Not toxic | > 50 | 
CN1CCN(C(=O)NC2N=C(c3ccccc3)c3ccccc3NC2=O)CC1 (stereo unspecified) | Not toxic | 9.3 | 
COc1ccc(C(=O)NC2N=C(c3ccccc3)c3ccccc3NC2=O)cc1 (stereo unspecified) | Not toxic | 3.6 | 
O=C(NC1N=C(c2ccccc2)c2ccccc2NC1=O)c1cccs1 (stereo unspecified) | Not toxic | 5.6 | 

Structure (SMILES) | Activity (HEp-2) | IC50 [1] [µM] | also measured
O=C(NC1N=C(c2ccccc2)c2ccccc2NC1=O)C1CCCCC1 (stereo unspecified) | Not toxic |  | 
CC(C)(C)C(=O)NC1N=C(c2ccccc2)c2ccccc2NC1=O (stereo unspecified) | Not toxic | 16.7 | 
O=C1Nc2ccccc2C(c2ccccc2)=NC1NC(=O)C1CCCO1 (stereo unspecified) | Not toxic | 17.4 | 
CN1C(=O)C(NC(=O)Nc2ccccc2F)N=C(c2ccccc2)c2ccccc21 (stereo unspecified) | Not toxic | > 50 | 
O=C(NC1N=C(c2ccccc2)c2ccccc2NC1=O)c1ccccc1 (stereo unspecified) | Not toxic | 5.5 | 
O=C(NC1N=C(C2CCCCC2)c2ccccc2NC1=O)c1ccco1 (stereo unspecified) | Not toxic | > 50 | 
O=C(Nc1ccccc1F)OC1N=C(c2ccccc2)c2ccccc2NC1=O (stereo unspecified) | Not toxic | 16.1 | 
COc1cc(S(C)(=O)=O)ccc1C(=O)NC1N=C(c2ccccc2)c2ccccc2NC1=O (stereo unspecified) | Not toxic | 2 | 
O=C(NC1N=C(c2ccccc2)c2ccc(Cl)cc2NC1=O)c1cccs1 (stereo unspecified) | Not toxic | 26.7 | 
COc1ccccc1CNC1N=C(c2ccccc2)c2ccccc2NC1=O (stereo unspecified) | Not toxic | 27.3 | 
COc1ccccc1C(=O)NC1N=C(c2ccccc2)c2cc(Cl)ccc2NC1=O (stereo unspecified) | Not toxic | 6.1 | 
O=C(Nc1ccccc1F)NC1N=C(c2ccccc2)c2ccccc2NC1=O (stereo unspecified) | Not toxic | 3.3 | IC50 [21]: 2.8 µM; IC50 [13]: 2.5 µM; Tmax [3]: 4.8 min; bioavailability [4]: 76%; IC50 [14]: 0.75 µM; Vd [5]: 2.5 L/kg; Tmax [6]: 2.6 h; IC50 [16]: 2.7 µM; IC50 [18]: 3 µM; IC50 [19]: 1.9 µM; Cmax [7]: 1530 ng/mL; Cmax [8]: 386 ng/mL; half-life [9]: 3.7 h; Vdss (Rattus norvegicus [22]): 7.5 L/kg; IC50 [20]: 2.2 µM; half-life [23]: 8.1 h
COc1ccccc1C(=O)NC1N=C(c2ccc(F)cc2)c2ccccc2NC1=O (stereo unspecified) | Not toxic | 16.5 | 
O=C(NC1N=C(c2ccccc2)c2ccccc2NC1=O)c1ccccc1OC(F)(F)F (stereo unspecified) | Not toxic | 14.4 | 
O=C(NC1N=C(c2ccccc2F)c2cc(Cl)ccc2NC1=O)c1ccco1 (stereo unspecified) | Not toxic | 41.3 | 
O=C(NC1N=C(c2ccccc2)c2ccccc2NC1=O)c1ccccc1C1CCCCC1 (stereo unspecified) | Not toxic | > 50 | 
O=C(NC1N=C(c2cccc(Cl)c2)c2ccccc2NC1=O)c1ccco1 (stereo unspecified) | Not toxic | 6.9 | 
COc1cccc(C(=O)NC2N=C(c3ccccc3)c3ccccc3NC2=O)c1 (stereo unspecified) | Not toxic | 6.6 | 
